Results from PMC4876928 (Clinical cancer research : an official journal of the …, 2016).

Key:
[1] = test system: phospho-AKT (pAKT) (S473) in platelet-rich plasma; test: pAKT; format: in vivo, human
Method in brief: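 Patients took oral test compound QD on 21/28 or 28/28 schedules. Total AKT and pAKT (S473) were measured by Meso Scale Discovery immunoassay. Results are percent change in pAKT from baseline.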

[2] = Phase I safety and tolerability: DLTs, MTD, adverse events; format: in vivo, human
[3] = test system: tumor glucose uptake (FDG-PET); test: FDG-PET tumor uptake; format: in vivo, human
Method in brief: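 Patients with advanced solid tumours received oral test compound once daily. FDG-PET/CT scans were taken at baseline and 1-4 h after dosing on days 22 and 55. Scans were centrally assessed by EORTC criteria, with SUVmax change as the measure. PIK3CA hotspot mutations in archival FFPE tumour DNA were typed by DxS allele-specific PCR, qRT-PCR or Sanger sequencing.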

[4] = test system: xenograft cancer models with PI3K-mutant, PTEN-null, and KRAS-mutant cell lines; conditions: multiple xenograft models; cited from earlier work
mTOR kinase = conditions: read-out: inhibition constant (Ki) mTOR kinase; cited from earlier work
[5] = All patients in study (n=120), G3
[6] = All patients in study (n=120), ≤G2
[7] = All patients in study (n=120), ≥G4

## Cc1c(CN2CCN(C(=O)[C@H](C)O)CC2)sc2c(N3CCOCC3)nc(-c3cnc(N)nc3)nc12 [apitolisib]
[1]; 40 mg 28/28
  sustained pAKT inhibition: > 90%
[1]; in vivo
  doses with target modulation: ≥ 16 mg
[1]; platelet-rich plasma, within 4 hours, MTD 50 mg
  suppression of phosphorylated serine-473 AKT levels: ≥ 90%
[2]; 30mg 28/28d (n=27), G3
  Decreased appetite, treatment related AE, n (%): 0
  Diarrhea, treatment related AE, n (%): 2 (7%)
  Dry skin, treatment related AE, n (%): 0
  Fatigue, treatment related AE, n (%): 4 (15%)
  Hyperglycemia, treatment related AE, n (%): 1 (4%)
  Liver dysfunction (abnormal LFTs), treatment related AE, n (%): 1 (4%)
  Mucosal inflammation, treatment related AE, n (%): 0
  Nausea, treatment related AE, n (%): 1 (4%)
  Patients with any AE related to apitolisib, n (%): 14 (52%)
  Pneumonitis, treatment related AE, n (%): 1 (4%)
  Pruritus, treatment related AE, n (%): 0
  Rash (maculopapular, pruritic, macular, erythematous, generalized), treatment related AE, n (%): 5 (19%)
  Vomiting, treatment related AE, n (%): 0
[2]; 30mg 28/28d (n=27), ≤G2
  Decreased appetite, treatment related AE, n (%): 13 (48%)
  Diarrhea, treatment related AE, n (%): 16 (59%)
  Dry skin, treatment related AE, n (%): 7 (26%)
  Fatigue, treatment related AE, n (%): 15 (56%)
  Hyperglycemia, treatment related AE, n (%): 0
  Liver dysfunction (abnormal LFTs), treatment related AE, n (%): 1 (4%)
  Mucosal inflammation, treatment related AE, n (%): 3 (11%)
  Nausea, treatment related AE, n (%): 11 (41%)
  Patients with any AE related to apitolisib, n (%): 12 (44%)
  Pneumonitis, treatment related AE, n (%): 3 (11%)
  Pruritus, treatment related AE, n (%): 2 (7%)
  Rash (maculopapular, pruritic, macular, erythematous, generalized), treatment related AE, n (%): 12 (44%)
  Vomiting, treatment related AE, n (%): 5 (19%)
[2]; 30mg 28/28d (n=27), ≥G4
  Decreased appetite, treatment related AE, n (%): 0
  Diarrhea, treatment related AE, n (%): 0
  Dry skin, treatment related AE, n (%): 0
  Fatigue, treatment related AE, n (%): 0
  Hyperglycemia, treatment related AE, n (%): 1 (4%)
  Liver dysfunction (abnormal LFTs), treatment related AE, n (%): 0
  Mucosal inflammation, treatment related AE, n (%): 0
  Nausea, treatment related AE, n (%): 0
  Patients with any AE related to apitolisib, n (%): 1 (4%)
  Pneumonitis, treatment related AE, n (%): 0
  Pruritus, treatment related AE, n (%): 0
  Rash (maculopapular, pruritic, macular, erythematous, generalized), treatment related AE, n (%): 0
  Vomiting, treatment related AE, n (%): 0
[2]; 40 mg 21/28 d, stage 1
  DLTs, Description: G4 fasting hyperglycemia
[2]; 40mg 28/28d (n=51), G3
  Decreased appetite, treatment related AE, n (%): 0
  Diarrhea, treatment related AE, n (%): 5 (10%)
  Dry skin, treatment related AE, n (%): 1 (2%)
  Fatigue, treatment related AE, n (%): 2 (4%)
  Hyperglycemia, treatment related AE, n (%): 9 (18%)
  Liver dysfunction (abnormal LFTs), treatment related AE, n (%): 6 (12%)
  Mucosal inflammation, treatment related AE, n (%): 3 (6%)
  Nausea, treatment related AE, n (%): 1 (2%)
  Patients with any AE related to apitolisib, n (%): 26 (51%)
  Pneumonitis, treatment related AE, n (%): 2 (4%)
  Pruritus, treatment related AE, n (%): 1 (2%)
  Rash (maculopapular, pruritic, macular, erythematous, generalized), treatment related AE, n (%): 7 (14%)
  Vomiting, treatment related AE, n (%): 1 (2%)
[2]; 40mg 28/28d (n=51), ≤G2
  Decreased appetite, treatment related AE, n (%): 11 (22%)
  Diarrhea, treatment related AE, n (%): 23 (45%)
  Dry skin, treatment related AE, n (%): 7 (14%)
  Fatigue, treatment related AE, n (%): 34 (67%)
  Hyperglycemia, treatment related AE, n (%): 5 (10%)
  Liver dysfunction (abnormal LFTs), treatment related AE, n (%): 2 (4%)
  Mucosal inflammation, treatment related AE, n (%): 15 (29%)
  Nausea, treatment related AE, n (%): 22 (43%)
  Patients with any AE related to apitolisib, n (%): 20 (39%)
  Pneumonitis, treatment related AE, n (%): 1 (2%)
  Pruritus, treatment related AE, n (%): 13 (25%)
  Rash (maculopapular, pruritic, macular, erythematous, generalized), treatment related AE, n (%): 20 (39%)
  Vomiting, treatment related AE, n (%): 10 (20%)
[2]; 40mg 28/28d (n=51), ≥G4
  Decreased appetite, treatment related AE, n (%): 0
  Diarrhea, treatment related AE, n (%): 0
  Dry skin, treatment related AE, n (%): 0
  Fatigue, treatment related AE, n (%): 0
  Hyperglycemia, treatment related AE, n (%): 0
  Liver dysfunction (abnormal LFTs), treatment related AE, n (%): 0
  Mucosal inflammation, treatment related AE, n (%): 0
  Nausea, treatment related AE, n (%): 0
  Patients with any AE related to apitolisib, n (%): 5 (10%)
  Pneumonitis, treatment related AE, n (%): 2 (4%)
  Pruritus, treatment related AE, n (%): 0
  Rash (maculopapular, pruritic, macular, erythematous, generalized), treatment related AE, n (%): 0
  Vomiting, treatment related AE, n (%): 0
[2]; 70 mg 21/28 d, stage 1
  DLTs, Description: G3 maculopapular rash and G3 fasting hyperglycemia
[2]; 1 at 50 mg QD 21/28, 3 at 40 mg QD 28/28
  treatment related deaths on study: 4
[2]; 4 patients in stage 2 (2 at 40 mg and 2 at 30 mg QD)
  patients requiring treatment discontinuation for rash: 5.1%
[2]; All doses, stage 1
  DLTs, Description: Hyperglycemia (n=2) Rash
[2]; [5]
  Decreased appetite, treatment related AE, n (%): 0
  Diarrhea, treatment related AE, n (%): 11 (9%)
  Dry skin, treatment related AE, n (%): 1 (1%)
  Fatigue, treatment related AE, n (%): 7 (6%)
  Hyperglycemia, treatment related AE, n (%): 18 (15%)
  Liver dysfunction (abnormal LFTs), treatment related AE, n (%): 9 (8%)
  Mucosal inflammation, treatment related AE, n (%): 4 (3%)
  Nausea, treatment related AE, n (%): 2 (2%)
  Patients with any AE related to apitolisib, n (%): 51 (42%)
  Pneumonitis, treatment related AE, n (%): 4 (3%)
  Pruritus, treatment related AE, n (%): 1 (1%)
  Rash (maculopapular, pruritic, macular, erythematous, generalized), treatment related AE, n (%): 14 (12%)
  Vomiting, treatment related AE, n (%): 1 (1%)
[2]; [6]
  Decreased appetite, treatment related AE, n (%): 42 (35%)
  Diarrhea, treatment related AE, n (%): 60 (50%)
  Dry skin, treatment related AE, n (%): 16 (13%)
  Fatigue, treatment related AE, n (%): 73 (61%)
  Hyperglycemia, treatment related AE, n (%): 9 (8%)
  Liver dysfunction (abnormal LFTs), treatment related AE, n (%): 4 (3%)
  Mucosal inflammation, treatment related AE, n (%): 27 (23%)
  Nausea, treatment related AE, n (%): 48 (40%)
  Patients with any AE related to apitolisib, n (%): 60 (50%)
  Pneumonitis, treatment related AE, n (%): 8 (7%)
  Pruritus, treatment related AE, n (%): 22 (18%)
  Rash (maculopapular, pruritic, macular, erythematous, generalized), treatment related AE, n (%): 47 (39%)
  Vomiting, treatment related AE, n (%): 24 (20%)
[2]; [7]
  Decreased appetite, treatment related AE, n (%): 0
  Diarrhea, treatment related AE, n (%): 0
  Dry skin, treatment related AE, n (%): 0
  Fatigue, treatment related AE, n (%): 0
  Hyperglycemia, treatment related AE, n (%): 2 (2%)
  Liver dysfunction (abnormal LFTs), treatment related AE, n (%): 0
  Mucosal inflammation, treatment related AE, n (%): 0
  Nausea, treatment related AE, n (%): 0
  Patients with any AE related to apitolisib, n (%): 8 (7%)
  Pneumonitis, treatment related AE, n (%): 2 (2%)
  Pruritus, treatment related AE, n (%): 0
  Rash (maculopapular, pruritic, macular, erythematous, generalized), treatment related AE, n (%): 0
  Vomiting, treatment related AE, n (%): 0
[2]; QD, 21/28-day schedule, DLT <33.3%
  maximum tolerated dose (MTD): 50 mg
[2]; QD, 28/28-day schedule, except MPM patients
  recommended phase 2 dose (RP2D): 40 mg
[2]; QD, 28/28 schedule, malignant pleural mesothelioma patients
  recommended dose for MPM: 30 mg
[2]; QD, continuous 28/28 schedule
  maximum administered dose (MAD): 50 mg
[2]; RP2D 40 mg QD
  diarrhea, treatment related ≥G3: 10%
  fatigue, treatment related ≥G3: 4%
  hyperglycemia, treatment related ≥G3: 18%
  liver dysfunction, treatment related ≥G3: 12%
  mucosal inflammation, treatment related ≥G3: 6%
  pneumonitis, treatment related ≥G3: 8%
  rash, treatment related ≥G3: 14%
[2]; all patients, six severe
  pneumonitis cases reported on study: 14
[2]; continuous 28/28 schedule
  MTD: not reached
[2]; human, in vivo, oral
  dose reductions due to diarrhea: 2 n
  dose reductions due to mucosal inflammation: 2 n
  dose reductions due to pneumonitis: 2 n
[2]; in vivo
  rate of severe pneumonitis (grade ≥3): 8%
[2]; stage 1, including 3 severe cases
  patients with pneumonitis outside the DLT window: 8 patients
[3]; 40 mg QD
  patients with PIK3CA mutations with more than 25% mean decrease in SUVmax: 9/12
[3]; 40 mg QD (21/32)
  patients with decrease in FDG-PET uptake of >25%: 66%
[3]; all dose cohorts (10 out of 14)
  PIK3CA mutation patients with FDG-PET response: 71%
[4]
  Tumor growth inhibition: Tumor growth inhibition has been demonstrated
mTOR kinase
  Ki: 17.3 nM
